Reference: ChEMBL document CHEMBL1629439, “High-throughput identification of antibacterials against methicillin-resistant Staphylococcus aureus (MRSA) and the transglycosylase” (Bioorg Med Chem, 2010)
Values after ≈ are worked out from the molar mass of the structure shown.

Key:
[1] = system: Staphylococcus aureus; assay: Antimicrobial activity against methicillin-resistant Staphylococcus aureus isolate NTUH4722 after 18 to 24 hrs by alamar blue assay; type: functional
Method in brief: (§1)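 Broth microdilution per NCCLS standard, Mueller-Hinton broth, 8-point twofold dilutions; exponentially growing cells at 5 10^5 cells/ml with compound, 18–24 h at 37 C; 20% Alamar blue added, fluorescence read; MIC90 taken as lowest concentration preventing at least 90% growth.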

[2] = system: Staphylococcus aureus; assay: Antimicrobial activity against Staphylococcus aureus ATCC 29213 after 18 to 24 hrs by alamar blue assay
[3] = system: Staphylococcus aureus; assay: Antimicrobial activity against oxacillin- and methicillin-resistant Staphylococcus aureus isolate Sa-OXA-R2 after 18 to 24 hrs by alamar blue assay; type: functional; method in brief: as §1
[4] = system: Pseudomonas aeruginosa; assay: Antimicrobial activity against Pseudomonas aeruginosa ATCC 25619 after 18 to 24 hrs by alamar blue assay; type: functional; conditions: Pseudomonas aeruginosa, ATCC 25619; read-out: MIC
Method in brief: (§2)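 Broth microdilution per NCCLS in Mueller-Hinton broth, 8-point twofold dilutions, 384-well format. Exponential-phase cells at 5 × 10^5 cells/ml incubated with compound 18–24 h at 37 °C, then 20% Alamar blue added and fluorescence read. MIC90 taken as the lowest concentration preventing at least 90% bacterial growth.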

[5] = system: Escherichia coli; assay: Antimicrobial activity against Escherichia coli ATCC […] after 18 to 24 hrs by alamar blue assay; type: functional; conditions: Escherichia coli; read-out: MIC; method in brief: as §2
[6] = system: Stenotrophomonas maltophilia; assay: Antimicrobial activity against Stenotrophomonas maltophilia ATCC 13637 after 18 to 24 hrs by alamar blue assay; type: functional; conditions: Stenotrophomonas maltophilia, ATCC 13637; read-out: MIC; method in brief: as §2
[7] = system: Bacillus subtilis; assay: Antimicrobial activity against Bacillus subtilis ATCC 23857 after 18 to 24 hrs by alamar blue assay; type: functional; method in brief: as §2
[8] = system: Staphylococcus aureus; assay: Antimicrobial activity against methicillin-resistant Staphylococcus aureus ATCC 33592 after 18 to 24 hrs by alamar blue assay; type: functional; conditions: Staphylococcus aureus, ATCC 33592; read-out: MIC; method in brief: as §1
[9] = system: Serratia marcescens; assay: Antimicrobial activity against Serratia marcescens ATCC 14756 after 18 to 24 hrs by alamar blue assay; type: functional; conditions: Serratia marcescens, ATCC 14756; read-out: MIC; method in brief: as §2
[10] = system: Mycolicibacterium smegmatis; assay: Antimicrobial activity against Mycobacterium smegmatis BCRC 11565 after 18 to 24 hrs by alamar blue assay; type: functional; conditions: Mycolicibacterium smegmatis, BCRC 11565; read-out: MIC; method in brief: as §2
[11] = system: Acinetobacter baumannii; assay: Antimicrobial activity against Acinetobacter baumannii ATCC 49139 after 18 to 24 hrs by alamar blue assay; type: functional; conditions: Acinetobacter baumannii, ATCC 49139; read-out: MIC; method in brief: as §2

SMILES	MIC [1]	MIC [2]	MIC [3]	MIC [4]	MIC [5]	MIC [6]	MIC [7]	MIC [8]	MIC [9]	MIC [10]	MIC [11]
O=C(Nc1nnc(-c2ccc(Cl)cc2)o1)c1ccc(C(F)(F)F)cc1	1.5 µg/mL (≈ 4.08 µM)	3 µg/mL (≈ 8.16 µM)	1.5 µg/mL (≈ 4.08 µM)	> 256 µg/mL	> 256 µg/mL	> 256 µg/mL	0.5 µg/mL (≈ 1.36 µM)	1.5 µg/mL (≈ 4.08 µM)	> 256 µg/mL	0.5 µg/mL (≈ 1.36 µM)	> 256 µg/mL
Cc1ccc(-c2coc3c(C)c4oc(=O)c(CCC(=O)O)c(C)c4cc23)cc1	1 µg/mL (≈ 2.66 µM)	1 µg/mL (≈ 2.66 µM)	2 µg/mL (≈ 5.31 µM)	> 256 µg/mL	> 256 µg/mL	> 256 µg/mL	> 64 µg/mL	2 µg/mL (≈ 5.31 µM)	> 256 µg/mL	1 µg/mL (≈ 2.66 µM)	> 256 µg/mL
Cc1c(CC(=O)NCC(=O)O)c(=O)oc2c(C)c3occ(-c4ccc(Cl)cc4)c3cc12	1.25 µg/mL (≈ 2.84 µM)	1.25 µg/mL (≈ 2.84 µM)	1.25 µg/mL (≈ 2.84 µM)	> 256 µg/mL	> 256 µg/mL	> 256 µg/mL	> 64 µg/mL	1.25 µg/mL (≈ 2.84 µM)	> 256 µg/mL	1 µg/mL (≈ 2.27 µM)	> 256 µg/mL
Cc1c(CC(=O)N[C@@H](C)C(=O)O)c(=O)oc2c(C)c3occ(-c4ccc(Cl)cc4)c3cc12	0.3 µg/mL (≈ 0.661 µM)	0.3 µg/mL (≈ 0.661 µM)	1.25 µg/mL (≈ 2.75 µM)	> 256 µg/mL	> 256 µg/mL	> 256 µg/mL	> 64 µg/mL	1.25 µg/mL (≈ 2.75 µM)	> 256 µg/mL	1 µg/mL (≈ 2.2 µM)	> 256 µg/mL
O=C1c2cccc3c([N+](=O)[O-])ccc(c23)C(=O)N1Cc1cccnc1	8 µg/mL (≈ 24 µM)	8 µg/mL (≈ 24 µM)	8 µg/mL (≈ 24 µM)	> 256 µg/mL	> 256 µg/mL	> 256 µg/mL	4 µg/mL (≈ 12 µM)	2 µg/mL (≈ 6 µM)	> 256 µg/mL	4 µg/mL (≈ 12 µM)	> 256 µg/mL
CCC1Sc2ccc(S(=O)(=O)Nc3cc(Cl)ccc3C)cc2NC1=O (configuration not stated)	16 µg/mL (≈ 40.3 µM)	4 µg/mL (≈ 10.1 µM)	16 µg/mL (≈ 40.3 µM)	> 256 µg/mL	> 256 µg/mL	> 256 µg/mL	< 0.03 µg/mL	> 64 µg/mL	> 256 µg/mL	> 64 µg/mL	> 256 µg/mL
CCOC(=O)c1c(NC(=O)c2ccc([N+](=O)[O-])o2)sc2c1CCN(C(C)=O)C2	1 µg/mL (≈ 2.45 µM)	1 µg/mL (≈ 2.45 µM)	1 µg/mL (≈ 2.45 µM)	128 µg/mL (≈ 314 µM)	256 µg/mL (≈ 628 µM)	32 µg/mL (≈ 78.5 µM)	0.06 µg/mL (≈ 0.147 µM)	4 µg/mL (≈ 9.82 µM)	32 µg/mL (≈ 78.5 µM)	0.5 µg/mL (≈ 1.23 µM)	12 µg/mL (≈ 29.5 µM)
